Yeast life ext – compounds extending yeast replicative lifespan, primary screen, S. cerevisiae, OD615. inhibition of the nicotinamide effect, % at 10 µM. S. cerevisiae growth with nicotinamide; deaD strain in restrictive glucose medium. AID 775, 2007. 130,000 tested, 0.68% active;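 active = inhibition above a set limit, placed 3 SD over the median of all compounds, cut at about 26% in these data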;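 also: 0% = nicotinamide-treated wells and 100% = cells grown without nicotinamide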
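Measured by: optical density (absorbance) at 615 nm; System: modified budding yeast, DeaD strain; Medium: restrictive CSMM-D dextrose medium; Timing: 4 h preincubation then 48 h treatment at 30 °C.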
WT yeast gro inh – growth inhibition of WT strain, primary screen, mitochondrial fusion inhibitor project, WT and mutant strains, chemical genetic; AID 1362, 2008; 190,000 tested, 2.1% active; mitochondrial fusion phenotypic screen; inhibition, % at 10 µM; in the data active = inhibition above about 58%; tested in S. cerevisiae
Cl transport mod – KCC2 cotransporter modulators, thallium flux, primary screen, cell-based, HEK293 KCC2, FluoZin-2 fluorescence, MLSMR; Solute carrier family 12 member 5 (Homo sapiens), Q9H2X9; 190,000 tested, 2.2% active; KCC2 cells, thallium flux FluoZin-2 fluorescence; B-score of Tl+ flux slope (higher = more flux/activation; lower = inhibition) at 10 µM;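 active = thallium flux slope and its plate-corrected score both differing from the plate sample mean at a set confidence after two filtering rounds, in either direction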;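 also: slope of fluorescence scaled to starting intensity during 10 to 20 s after thallium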
Target sequence (Q9H2X9 whole entry, looked up): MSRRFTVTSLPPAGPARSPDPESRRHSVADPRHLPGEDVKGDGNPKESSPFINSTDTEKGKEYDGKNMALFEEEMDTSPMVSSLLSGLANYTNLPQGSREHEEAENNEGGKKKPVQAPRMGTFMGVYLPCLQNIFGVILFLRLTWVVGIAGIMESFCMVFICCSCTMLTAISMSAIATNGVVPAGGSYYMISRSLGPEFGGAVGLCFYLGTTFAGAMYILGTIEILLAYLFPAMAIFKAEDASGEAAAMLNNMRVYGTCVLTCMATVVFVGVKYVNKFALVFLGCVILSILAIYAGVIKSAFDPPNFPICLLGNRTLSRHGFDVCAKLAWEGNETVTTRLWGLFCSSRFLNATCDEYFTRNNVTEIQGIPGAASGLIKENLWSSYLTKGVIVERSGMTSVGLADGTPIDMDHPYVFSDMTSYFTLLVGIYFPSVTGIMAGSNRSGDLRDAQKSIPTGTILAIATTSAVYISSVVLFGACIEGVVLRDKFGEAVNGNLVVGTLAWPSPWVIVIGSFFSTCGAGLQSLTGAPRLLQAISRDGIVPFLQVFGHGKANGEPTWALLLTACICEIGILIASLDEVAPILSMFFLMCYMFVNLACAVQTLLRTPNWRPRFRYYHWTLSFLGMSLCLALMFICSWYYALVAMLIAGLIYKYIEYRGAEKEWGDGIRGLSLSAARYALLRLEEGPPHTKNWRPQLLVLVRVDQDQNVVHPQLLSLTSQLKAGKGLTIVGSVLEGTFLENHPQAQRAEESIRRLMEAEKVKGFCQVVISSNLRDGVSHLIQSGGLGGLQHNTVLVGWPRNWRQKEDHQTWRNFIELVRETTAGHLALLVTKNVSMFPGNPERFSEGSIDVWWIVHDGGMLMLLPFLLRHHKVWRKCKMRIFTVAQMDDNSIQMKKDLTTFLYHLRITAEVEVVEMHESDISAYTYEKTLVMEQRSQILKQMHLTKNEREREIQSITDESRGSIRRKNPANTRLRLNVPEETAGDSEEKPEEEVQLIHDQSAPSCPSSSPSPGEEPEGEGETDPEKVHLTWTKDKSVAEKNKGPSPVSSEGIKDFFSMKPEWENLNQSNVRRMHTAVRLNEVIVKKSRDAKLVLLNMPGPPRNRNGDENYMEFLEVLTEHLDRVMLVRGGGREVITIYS
Yeast growth inh – growth inhibitors of yeast BB579 in restrictive medium, primary screen, yeast lifespan-shortening project, S. cerevisiae; OD615, 48 h; AID 804, 2007; inhibition, % at 10 µM; 140,000 tested, 0.51% active;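 active = inhibition above a set limit, 3 SD over the mean compound inhibition, cut at about 44% in these data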
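test system = yeast BB579 (DeaD) | buffer or medium = restrictive CSMM-D medium | doses = single compound dose of 10 µM, 0.25% DMSO final | times = 4 h preincubation and 48 h exposure at 30 °C | technique = culture absorbance at 615 nm | benchmarks = amphotericin B 10 µg/mL, positive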
RAM network inh – inhibitors of the yeast RAM network, primary screen, dse1pr::URA3 reporter, 5-FOA selection. 190,000 tested, 1.8% active. inhibition, % at 50 µM. AID 868, 2007. S. cerevisiae dse1pr::URA3 reporter, 5-FOA growth OD615, 2 d; analog-sensitive cbk1-as2 kinase mutant strain;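 active = inhibition above a set limit, 3 SD over mean compound inhibition, cut at about 8.4% in these data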;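 also: 0% = DMSO-only wells with no growth and 100% = 10 µM 1-NA-PP1 full growth; inhibition rescues growth on 5-FOA so higher OD means more RAM inhibition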
KCC2 sec1 – KCC2 modulators in sodium-free buffer, confirmation, cell-based, HEK293 KCC2, thallium flux, secondary assay; normalised thallium flux (F/F0 slope) at 10 µM; FluoZin2 fluorescence; stronger effect = higher value; 3,700 tested, 15% active; shares compounds with Cl transport mod;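 active = thallium flux slope above the same plate's solvent-only control mean plus 3 SD; inconclusive = the two replicate wells disagree; inactive = no significant difference from solvent-only control wells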
KCC2 bumet counter – thallium flux persisting under bumetanide in KCC2 cells, confirmation, counter-screen for KCC2 modulator project, cell-based, HEK293 KCC2, FluoZin2, secondary assay 3; HEK293-KCC2 + bumetanide/ouabain; stronger effect = higher value; shares compounds with Cl transport mod; normalized thallium flux at 10 µM; 3,700 tested, 49% active;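 active = thallium entry rate above the same plate's blocked-transporter control wells by more than 3 SD; inconclusive = the two repeat wells disagree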;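 also: raw slope of fluorescence over initial fluorescence between 10 and 20 s after thallium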
KCC2 secondary2 – KCC2 modulators without ouabain present, confirmation, cell-based, HEK293 KCC2, thallium flux, FluoZin2, secondary assay 2 | shares compounds with Cl transport mod | thallium flux FluoZin2 fluorescence; actives lie on both sides; F/F0 rise rate, 10–20 s post-thallium | normalized thallium flux at 10 µM | 3,700 tested, 23% active;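 active = thallium flux slope more than 3 SD above or below the plate's solvent-only control mean, mostly below; inconclusive = the two repeat wells disagreed; inactive = no significant shift from solvent-only controls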;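 also: raw slope with 0.1% DMSO as baseline and bumetanide as block control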
HEK counter1 – thallium flux modulation in parental HEK cells, confirmation, counter-screen for KCC2 modulator project, cell-based, counterscreen 1. shares compounds with Cl transport mod. HEK293 parental cells, thallium flux FluoZin2, ouabain; baseline-ratio fluorescence slope, 10–20 s after thallium. thallium flux rate (normalised fluorescence) at 10 µM. 3,700 tested, 46% active;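 active = thallium flux rate significantly above the same plate's solvent-only control wells, beyond their mean plus 3 SD; inconclusive = the two replicate wells gave conflicting results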
KCC2 retest ouab – KCC2 inhibitors and activators, ouabain retest, confirmation, HEK-KCC2 cells; AID 1717, 2009; HEK293-KCC2, thallium flux FluoZin2 fluorescence; bidirectional: low = inhibitor, high = activator; 3,700 tested, 48% active; shares compounds with Cl transport mod; raw Tl+ flux slope (below DMSO = inhibition, above = activation) at 10 µM;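 active = thallium flux slope beyond 3 SD from same-plate DMSO control mean in most replicates, usually higher, sometimes lower; inconclusive = repeat tests gave conflicting results; inactive = no significant difference from controls in most replicates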;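 also: slope of initial-normalized fluorescence between seconds 10 and 20 after thallium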
HEK counter2 – native HEK Tl+ uptake effects, second counter-screen – HEK cells, counterscreen 2, counter-screen for KCC2 modulator project, confirmation; shares compounds with Cl transport mod; HEK293 parental, thallium flux FluoZin-2 fluorescence slope; thallium flux slope at 10 µM; 3,700 tested, 33% active; AID 1718, 2009;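 active = thallium flux slope above the same plate's solvent-control mean plus 3 SD in both duplicate wells; inconclusive = duplicate wells that disagreed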;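 also: run without ouabain in cells lacking the KCC2 cotransporter; slope of fluorescence scaled to its starting value between 10 and 20 s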
The depositor's hits bear a star; ? = inconclusive; · = not tested or not shown. This is a sample that favours compounds with a hit; in the whole collection about 5.5% have one here.

SMILES | Yeast life ext | WT yeast gro inh | Cl transport mod | Yeast growth inh | RAM network inh | KCC2 sec1 | KCC2 bumet counter | KCC2 secondary2 | HEK counter1 | KCC2 retest ouab | HEK counter2
O=C(Nc1cccc(Cl)c1)N1CCN(Cc2ccccc2)CC1 | -7 | -13 | -4.6* | -55 | 1 | 0.0072 | 0.0054 | 0.03 | 0.0072 | 0.029* | ?
O=C(NNC(=S)Nc1ccc(F)c(Cl)c1)c1ccccc1Br | · | -15 | 0.64 | · | 8 | · | · | · | · | · | ·
Cc1ccc(OCCSc2ncnc3sc(C)c(C)c23)cc1C | -10 | 2 | · | -23 | 8 | 0.014* | 0.042* | 0.033 | ? | ? | 0.013*
COc1ccccc1-n1cc(-c2ccc([N+](=O)[O-])cc2)[nH]c1=S | · | · | 0.043 | · | · | · | · | · | · | · | ·
COCCN1C(=O)C(O)=C(C(=O)c2ccco2)C1c1cccc(Oc2ccccc2)c1 (stereo not drawn) | 4 | 7 | -6.9* | -5 | 6 | 0.009 | 0.0058 | ? | 0.0063* | 0.017* | 0.01
Cc1ccc(S(=O)(=O)N(Cc2ccccc2)c2ccccc2C(=O)Nc2ccccc2C(=O)NCc2ccco2)cc1 | 6 | 8 | 0.13 | -49 | 6 | · | · | · | · | · | ·
CCCCC(NC(C)=O)c1nc2ccccc2n1CCCC (stereo not drawn) | 10 | 15 | 6* | -51 | -1 | 0.0056 | 0.0041 | 0.029 | ? | 0.019 | 0.0098
Cc1cccc(NC(=S)N/N=C/c2ccc3c(c2)OCO3)c1 | -1 | 60* | 10* | -4 | 3 | 0.011 | 0.015* | 0.034 | 0.028* | 0.027* | ?
O=C(N/N=C/c1ccc2c(c1)OCO2)c1ccc2ccccc2n1 | · | 10 | 4.9* | · | 1 | 0.017 | 0.018* | 0.032 | 0.012* | 0.02* | 0.016*
CCn1c(-c2ccccc2)c[nH]c1=S | -2 | -8 | 0.063 | -23 | 0 | · | · | · | · | · | ·
CC(Sc1nnc(-c2cccs2)n1-c1ccccc1)C(=O)NCc1ccc2c(c1)OCO2 (stereo not drawn) | -6 | 6 | -0.88 | -98 | 1 | · | · | · | · | · | ·
CCOC(=O)N1CCN(C(=O)COc2ccc(S(=O)(=O)NCC(C)C)cc2C)CC1 | -5 | -6 | · | -2 | 0 | 0.0087 | 0.0064 | 0.028 | 0.0068 | 0.021 | 0.0093
CC1=C(C(=O)OCCOc2ccccc2)C(c2ccsc2)NC(=O)N1C (stereo not drawn) | · | 15 | -6.6* | · | 0 | 0.0084 | 0.006 | 0.03* | 0.0038 | 0.016* | 0.011
CCCNS(=O)(=O)c1cccc(C(=O)NC2CCCc3ccccc32)c1 (stereo not drawn) | 0 | 8 | -1.2 | -56 | 0 | · | · | · | · | · | ·
O=C(NN=C(Cc1ccccc1)Cc1ccccc1)c1ccccc1O | · | 77 | 23* | · | 2 | ? | 0.062* | 0.05* | 0.037* | 0.049* | 0.031*
COc1ccc(-c2oc3ccccc3c(=O)c2OC(C)=O)cc1 | · | 20 | 55* | · | 0 | 0.022* | 0.09* | 0.041 | ? | 0.071* | ?
COc1ccc(Cn2nnnc2C(CC(C)C)N2CCN(c3ccccc3)CC2)cc1 (stereo not drawn) | -10 | 15 | · | -7 | 2 | 0.0088 | 0.0041 | 0.033 | 0.0067 | 0.018 | 0.011
COc1ccc2nc(NNC(=O)C3COc4ccccc4O3)sc2c1 (stereo not drawn) | -1 | 2 | 5.1* | -3 | 1 | 0.0086 | 0.02* | 0.033 | 0.011* | ? | 0.011
CN1CCN(S(=O)(=O)c2ccc(-c3ccc(Cl)cc3)cc2)CC1 | -22 | -14 | · | -13 | 0 | 0.0066 | 0.0059 | 0.032 | 0.0071 | 0.017* | 0.0096
Cc1ccccc1-c1nc(CS(=O)(=O)CC(=O)NCc2ccccc2)c(C)o1 | -2 | 9 | -5* | -58 | 6 | 0.0053 | 0.0049 | ? | 0.0073 | ? | 0.011
O=C(O)/C(=C\c1ccc(Cl)c([N+](=O)[O-])c1)c1ccc(S(=O)(=O)N2CCCCC2)s1 | · | -2 | -7.8* | · | 8 | 0.0087 | 0.0063 | 0.03 | 0.0072 | 0.011* | 0.011
O=C(Nc1ncc(Cc2cccc(Cl)c2)s1)C1=NCCN1 | -11 | 7 | 0.21 | 5 | 1 | · | · | · | · | · | ·
CCC(=O)Nc1ccccc1C(=O)C(=O)Nc1ccccc1 | -3 | -2 | 1.6 | -27 | 1 | · | · | · | · | · | ·
COc1cccc(CNS(=O)(=O)c2cn(C)cn2)c1 | -6 | -8 | 7.2* | -17 | 4 | 0.0062 | 0.0046 | 0.033 | 0.0076 | 0.019 | 0.011
CC(NC(=O)Nc1ccccc1)C(c1cccs1)N1CCOCC1 (stereo not drawn) | -5 | -13 | 0.86 | -27 | 0 | · | · | · | · | · | ·
SMILES | Yeast life ext | WT yeast gro inh | Cl transport mod | Yeast growth inh | RAM network inh | KCC2 sec1 | KCC2 bumet counter | KCC2 secondary2 | HEK counter1 | KCC2 retest ouab | HEK counter2
O=C1N(Cc2cccc(Cl)c2)C[C@@H]2C[C@@H](c3cccc4ncccc34)N3CCC[C@@]123 | · | 9 | · | · | 0 | 0.0098 | 0.0052 | 0.036 | 0.0035 | 0.019 | 0.011
CC(OC(=O)c1cc(=O)[nH]c2ccccc12)c1ccccc1 (stereo not drawn) | -32 | -7 | · | -46 | 3 | · | · | · | · | · | ·
O=C(C1CCN(S(=O)(=O)c2cccc3nsnc23)CC1)N1CCc2ccccc2C1 | -9 | 10 | -6* | -16 | 1 | 0.01 | 0.0068 | 0.023* | 0.008 | 0.015* | 0.011
O=C(Nc1nc(-c2ccncc2)cs1)c1ccco1 | -10 | 9 | · | -58 | 1 | 0.0075 | 0.0042 | 0.031 | 0.0074 | 0.02 | 0.0093
c1cc2c(cc1-c1csc(NNC3=NCCCCC3)n1)OCCO2 | · | 30 | 3.6* | · | 1 | 0.0075 | 0.0055 | 0.034 | 0.008 | 0.019 | 0.011
Cc1cccc(NC(=O)CSc2nnc([C@@H](N)Cc3ccccc3)o2)c1C | -2 | -17 | -2.5 | -22 | -1 | · | · | · | · | · | ·
